This note sets out measurements from ChEMBL document CHEMBL1122730, “Synthesis and pharmacological evaluation of indanpropionic acids as uterine relaxants” (1984).

As a reminder, the inhibition is the change of the read-out against control, counted positive when it falls. The low end stands for a response near the control, the high end for a response far below the control.

The species entered for test [1] is Mus musculus. Briefly: Compounds were evaluated for the percent recovery of the contraction induced by KCL in the isolated mouse uterus at a concentration 10 E -5M. It counts as functional. Put shortly:
(§1)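 KCl (54 mM) served as agonist in the uterine strip. After the 5-min KCl response with the test agent present, the tissue was washed 20 min and challenged again with KCl for 5 min. The recovery response was expressed as integrated force, as a % of the mean of two initial control KCl responses.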

The species named for test [2] is Mus musculus. Briefly: Inhibitory effect against contraction induced by KCL in the isolated mouse uterus at a concentration of 10 E -5 M. It counts as functional. Put shortly: (§2)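 KCl (54 mM) replaced PGF2α as the stimulus. After 30-min equilibration, two 5-min control KCl responses were taken, each with a 20-min washout. The test agent was then preincubated 5 min before KCl was added. The integrated force over 5 min was expressed as a % of the mean of the two controls. Compounds were in NaOH, neutralised to pH 7.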

The species entered for test [3] is Mus musculus. Briefly: Inhibitory effect against contraction induced by PGF2-alpha in the isolated mouse uterus at a concentration of 10 E -4 M. It counts as functional. An outline of the steps: (§3)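 Uterine strips were equilibrated 30 min, then given two 5-min control responses to PGF2α (10^-7 M), each followed by a 20-min washout. The test agent was in the bath 5 min before 10^-7 M PGF2α was added. The integrated contractile force over 5 min was taken as a % of the mean of the two controls. Agents were dissolved in 0.25 N NaOH and diluted with water to pH 7.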

For test [4], the species on record is Mus musculus. Briefly: Compounds were evaluated for the percent recovery of the contraction induced by PGF2-alpha in the isolated mouse uterus at a concentration 10 E -4 M. It counts as functional, tissue-based. An outline of the steps:
(§4)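 Recovery after PGF2α challenge: following a 5-min PGF2α (10^-7 M) response with the test agent present, the tissue was washed 20 min with physiological medium, then re-exposed to 10^-7 M PGF2α for 5 min. The integrated contractile force was expressed as a % of the mean of two initial control PGF2α responses.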

For test [5], the species on record is Mus musculus. Briefly: Inhibitory effect against contraction induced by KCL in the isolated mouse uterus at a concentration of 10 E -4 M. It counts as functional. An outline of the steps:
as §2

For test [6], the species on record is Mus musculus. As to the kind of experiment: Compounds were evaluated for the percent recovery of the contraction induced by KCL in the isolated mouse uterus at a concentration 10 E -4 M. It counts as functional. An outline of the steps:
as §1

The species named for test [7] is Mus musculus. As to the kind of experiment: Inhibitory effect against contraction induced by PGF2-alpha in the isolated mouse uterus at a concentration of 10 E -5 M. It counts as functional. Put shortly: as §3
For test [8], the species on record is Mus musculus. Briefly: Compounds were evaluated for the percent recovery of the contraction induced by PGF2-alpha in the isolated mouse uterus at a concentration 10 E -5 M. It counts as functional. An outline of the steps: as §4
Test [9] is filed under the species Mus musculus. Briefly: Inhibitory effect against contraction induced by KCL in the isolated mouse uterus at a concentration of 10 E -6 M. It counts as functional. An outline of the steps: as §2
The species named for test [10] is Mus musculus. Briefly: Compounds were evaluated for the percent recovery of the contraction induced by PGF2-alpha in the isolated mouse uterus at a concentration 10 E -6 M. It counts as functional. Put shortly: as §4
Test [11] is filed under the species Mus musculus. Briefly: (§5) Inhibitory effect for the contraction induced by BaCl2 in [Ca2+] free buffer in the isolated mouse uterus at a concentration 10 E -4 M. It counts as functional. An outline of the steps:
(§6)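 BaCl2 (2.2 × 10^-4 M) stimulated the uterine strip, in Ca2+-containing or Ca2+-free buffer. Two 5-min control responses were taken, each with a 20-min washout. The test agent was added 5 min before BaCl2. The integrated contractile force was expressed as a % of the mean control response.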

For test [12], the species on record is Mus musculus. As to the kind of experiment: Compounds were evaluated for the percent recovery of the contraction induced by PGF2-alpha in the isolated mouse uterus at a concentration 3X 10 E -5 M. It counts as functional. An outline of the steps: as §4
Test [13] is filed under the species Mus musculus. As to the kind of experiment: Inhibitory effect against contraction induced by PGF2-alpha in the isolated mouse uterus at a concentration of 3X10 E -5 M. It counts as functional. Put shortly:
as §3

The species entered for test [14] is Mus musculus. The test is described as §5. It counts as functional. Put shortly:
as §6
This is another data set of the same source.

Test [15] is filed under the species Mus musculus. As to the kind of experiment: (§7) Inhibitory effect for the contraction induced by BaCl2 in [Ca2+] containing buffer in the isolated mouse uterus at a concentration 10 E -4 M. It counts as functional. An outline of the steps: as §6
The species named for test [16] is Mus musculus. As to the kind of experiment: Inhibitory effect against contraction induced by PGF2-alpha in the isolated mouse uterus at a concentration of 10 E -6 M. It counts as functional. Put shortly: as §3
The species entered for test [17] is Mus musculus. The test is described as §7. It counts as functional. Put shortly: as §6
The source holds these as a separate data set.

Test [18] is filed under the species Mus musculus. As to the kind of experiment: Compounds were evaluated for the percent recovery of the contraction induced by KCL in the isolated mouse uterus at a concentration 10 E -6M. It counts as functional. Put shortly: as §1
The species entered for test [19] is Mus musculus. Briefly: Inhibitory effect against contraction induced by PGF2-alpha in the isolated mouse uterus at a concentration of 10 E -4M. It counts as functional. An outline of the steps: as §3

With `O=C(O)CCC1(CCC(=O)O)Cc2cc(OCc3ccccc3)ccc2C1=O`, the Recovery in test [1] is 106%; in test [4], 91.1%; in test [6] it was 105%; in test [8] it was 79.9%. Moreover, the figures for the inhibition at 10 µM in test [2] and in [7] were 8.3% and 10.5%, respectively. Besides, the values for the inhibition at 100 µM in [3] and in test [5] were 6.5% and 1.9%, respectively.

Take `CCCCC1(CCC(=O)O)Cc2cc(OCc3ccccc3)ccc2C1O` (stereo not drawn): the inhibition at 100 µM in test [3] was found to be 20.4%. For the same compound, the Recovery in [4] came out at 104%; in test [8] it was 91.7%. The same compound registered an inhibition at 10 µM in test [7] of 0.5%.

On to `CCCC1(CCC(=O)O)Cc2cc(OCc3ccccc3)ccc2C1=O` (stereo not drawn), for which the inhibition at 100 µM in [3] is 42%. For the same compound, the Recovery in test [4] was determined as 85.3%; in test [8], 85.5%. For the same compound, in test [7], the inhibition at 10 µM turned out to be 6.4%.

With `CCC[C@@]1(CCC(=O)O)Cc2cc(OCc3ccccc3)c(OCc3ccccc3)cc2[C@H]1O`, the Recovery in [1] was found to be 84.2%; in [10] it was 88.7%; in test [11], 39.4%; in test [12], 79.7%; in test [15], 105%; in [4] it was 82.8%. Besides, the Recovery in [6] amounted to 85.8%; in [18], 86.1%; in [8] it was 81.8%. Besides, the inhibition at 1 µM in test [9] was found to be 1.2%; in test [16] it was 0%. The inhibition at 10 µM is 9.4% in test [2] and 17.2% in [7]. The same compound returned an inhibition at 30 µM in test [13] of 36.4%. Further, the inhibition at 100 µM in test [14] was determined as 88.2%; in [3], 67.1%; in test [17] it was 48.1%; in test [5], 53.2%.

In turn, `CCC1(CCC(=O)O)Cc2cc(OCc3ccccc3)ccc2C1=O` (stereo not drawn) had an inhibition at 100 µM in test [19] of 44.4%. The Recovery in [4] was 70.4%; in test [8], 69.3%. Moreover, in [7], the inhibition at 10 µM turned out to be 27.3%.
